Experimental data: ChEMBL document CHEMBL5058577, “EUbOPEN Chemogenomics Library 2 (Multiplex)” (2022)

System: HEK-293T
Assay: Multiplex assay against HEK293T
Format: toxicity, cell-based
Settings: human
Method in brief: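 Live cells were stained at seeding with Hoechst33342, BioTracker Green Microtubule Cytoskeleton Dye, MitoTracker Red and Annexin V Alexa Fluor 680. Following compound addition, they were imaged on a CQ1 microscope at 37°C and 5% CO2 and gated by CellPathfinder machine learning into Hoechst high-intensity objects or normal cells, with normal cells split into healthy, pyknosed or fragmented nuclei and pyknosed cells into mitotic or apoptotic. Tubulin, mitochondrial-mass and membrane-permeability phenotypes are per cents of healthy-nucleus cells.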

[1] = 12 h, 1 µM, compound concentration 1 uM, replicate 1
[2] = 12 h, 1 µM, compound concentration 1 uM, replicate 2
[3] = 12 h, 10 µM, compound concentration 10 uM, replicate 1
[4] = 12 h, 10 µM, compound concentration 10 uM, replicate 2
[5] = 24 h, 1 µM, compound concentration 1 uM, replicate 1
[6] = 24 h, 1 µM, compound concentration 1 uM, replicate 2
[7] = 24 h, 10 µM, compound concentration 10 uM, replicate 1
[8] = 24 h, 10 µM, compound concentration 10 uM, replicate 2
[9] = 48 h, 1 µM, compound concentration 1 uM, replicate 1
[10] = 48 h, 1 µM, compound concentration 1 uM, replicate 2
[11] = 48 h, 10 µM, compound concentration 10 uM, replicate 1
[12] = 48 h, 10 µM, compound concentration 10 uM, replicate 2

Structure (SMILES): COc1c(Nc2ccc(S(C)(=O)=O)nc2C)ncnc1OC1CCN(C(=O)OC(C)C)CC1 [ADP-597]
- Population Apoptotic (%) [1]: 29%
- Population Fragmented Nuclei (%) [1]: 5%
- Population Healthy Nuclei (%) [1]: 78%
- Population Hoechst High Intensity Objects (%) [1]: 6%
- Population Membrane Permeable-Phenotype (%) [1]: 0%
- Population Mitochondria Different-Phenotype (%) [1]: 47%
- Population Mitotic Cells (%) [1]: 70%
- Population Normal (%) [1]: 93%
- Population Pyknosed Nuclei (%) [1]: 16%
- Population Tubulin-Different-Phenotype (%) [1]: 36%
- Total Cell Count [1]: 430
- Population Apoptotic (%) [2]: 38%
- Population Fragmented Nuclei (%) [2]: 4%
- Population Healthy Nuclei (%) [2]: 80%
- Population Hoechst High Intensity Objects (%) [2]: 3%
- Population Mitochondria Different-Phenotype (%) [2]: 62%
- Population Mitotic Cells (%) [2]: 62%
- Population Normal (%) [2]: 96%
- Population Pyknosed Nuclei (%) [2]: 14%
- Population Tubulin-Different-Phenotype (%) [2]: 25%
- Total Cell Count [2]: 347
- Population Apoptotic (%) [3]: 47%
- Population Fragmented Nuclei (%) [3]: 7%
- Population Healthy Nuclei (%) [3]: 75%
- Population Hoechst High Intensity Objects (%) [3]: 8%
- Population Membrane Permeable-Phenotype (%) [3]: 0%
- Population Mitochondria Different-Phenotype (%) [3]: 70%
- Population Mitotic Cells (%) [3]: 52%
- Population Normal (%) [3]: 91%
- Population Pyknosed Nuclei (%) [3]: 17%
- Population Tubulin-Different-Phenotype (%) [3]: 44%
- Total Cell Count [3]: 302
- Population Healthy Nuclei (%) [4]: 72%
- Population Hoechst High Intensity Objects (%) [4]: 25%
- Population Mitochondria Different-Phenotype (%) [4]: 71%
- Population Normal (%) [4]: 74%
- Population Pyknosed Nuclei (%) [4]: 20%
- Population Tubulin-Different-Phenotype (%) [4]: 36%
- Total Cell Count [4]: 238
- Population Apoptotic (%) [5]: 23%
- Population Fragmented Nuclei (%) [5]: 7%
- Population Healthy Nuclei (%) [5]: 81%
- Population Hoechst High Intensity Objects (%) [5]: 2%
- Population Membrane Permeable-Phenotype (%) [5]: 0%
- Population Mitochondria Different-Phenotype (%) [5]: 20%
- Population Mitotic Cells (%) [5]: 76%
- Population Normal (%) [5]: 97%
- Population Pyknosed Nuclei (%) [5]: 11%
- Population Tubulin-Different-Phenotype (%) [5]: 16%
- Total Cell Count [5]: 587
- Population Apoptotic (%) [6]: 30%
- Population Fragmented Nuclei (%) [6]: 6%
- Population Healthy Nuclei (%) [6]: 84%
- Population Hoechst High Intensity Objects (%) [6]: 3%
- Population Membrane Permeable-Phenotype (%) [6]: 1%
- Population Mitochondria Different-Phenotype (%) [6]: 34%
- Population Mitotic Cells (%) [6]: 69%
- Population Normal (%) [6]: 96%
- Population Pyknosed Nuclei (%) [6]: 9%
- Population Tubulin-Different-Phenotype (%) [6]: 15%
- Total Cell Count [6]: 447
- Population Apoptotic (%) [7]: 44%
- Population Fragmented Nuclei (%) [7]: 9%
- Population Healthy Nuclei (%) [7]: 74%
- Population Hoechst High Intensity Objects (%) [7]: 7%
- Population Membrane Permeable-Phenotype (%) [7]: 0%
- Population Mitochondria Different-Phenotype (%) [7]: 58%
- Population Mitotic Cells (%) [7]: 55%
- Population Normal (%) [7]: 92%
- Population Pyknosed Nuclei (%) [7]: 15%
- Population Tubulin-Different-Phenotype (%) [7]: 38%
- Total Cell Count [7]: 355
- Population Apoptotic (%) [8]: 63%
- Population Fragmented Nuclei (%) [8]: 11%
- Population Healthy Nuclei (%) [8]: 71%
- Population Hoechst High Intensity Objects (%) [8]: 21%
- Population Mitochondria Different-Phenotype (%) [8]: 54%
- Population Mitotic Cells (%) [8]: 36%
- Population Normal (%) [8]: 78%
- Population Pyknosed Nuclei (%) [8]: 17%
- Population Tubulin-Different-Phenotype (%) [8]: 25%
- Total Cell Count [8]: 300
- Population Apoptotic (%) [9]: 25%
- Population Fragmented Nuclei (%) [9]: 13%
- Population Healthy Nuclei (%) [9]: 78%
- Population Hoechst High Intensity Objects (%) [9]: 2%
- Population Membrane Permeable-Phenotype (%) [9]: 0%
- Population Mitochondria Different-Phenotype (%) [9]: 18%
- Population Mitotic Cells (%) [9]: 75%
- Population Normal (%) [9]: 97%
- Population Pyknosed Nuclei (%) [9]: 8%
- Population Tubulin-Different-Phenotype (%) [9]: 13%
- Total Cell Count [9]: 924
- Population Apoptotic (%) [10]: 36%
- Population Healthy Nuclei (%) [10]: 77%
- Population Hoechst High Intensity Objects (%) [10]: 5%
- Population Membrane Permeable-Phenotype (%) [10]: 1%
- Population Mitochondria Different-Phenotype (%) [10]: 23%
- Population Mitotic Cells (%) [10]: 63%
- Population Normal (%) [10]: 94%
- Population Pyknosed Nuclei (%) [10]: 9%
- Population Tubulin-Different-Phenotype (%) [10]: 14%
- Total Cell Count [10]: 590
- Population Apoptotic (%) [11]: 35%
- Population Fragmented Nuclei (%) [11]: 15%
- Population Healthy Nuclei (%) [11]: 73%
- Population Hoechst High Intensity Objects (%) [11]: 4%
- Population Membrane Permeable-Phenotype (%) [11]: 0%
- Population Mitochondria Different-Phenotype (%) [11]: 38%
- Population Mitotic Cells (%) [11]: 64%
- Population Normal (%) [11]: 95%
- Population Pyknosed Nuclei (%) [11]: 11%
- Population Tubulin-Different-Phenotype (%) [11]: 23%
- Total Cell Count [11]: 494
- Population Apoptotic (%) [12]: 43%
- Population Fragmented Nuclei (%) [12]: 13%
- Population Hoechst High Intensity Objects (%) [12]: 10%
- Population Mitochondria Different-Phenotype (%) [12]: 32%
- Population Mitotic Cells (%) [12]: 56%
- Population Normal (%) [12]: 89%
- Population Pyknosed Nuclei (%) [12]: 12%
- Population Tubulin-Different-Phenotype (%) [12]: 18%
- Total Cell Count [12]: 392
